Results from different studies.
Compare with care: the assays were run in different laboratories.
Target: Serine/threonine-protein kinase pim-1 (PIM1, Homo sapiens, UniProt P11309)

With `C=CC(=O)N1CCC(C(=O)NCC(=O)N2CCN(c3nc(-c4cnc(N)nc4C(F)F)nc(N4CCOCC4)n3)CC2)CC1` the remaining binding was 95% (binding; competition with immobilised ligand; 1 µM).
`C[C@@H]1CN(c2ccc3ncc(-c4ccc5[nH]nc(C6CC6)c5c4)n3n2)C[C@H](C)O1` gave a remaining binding of 66% (binding; competition with immobilised ligand; 50 nM).
The remaining binding of `Nc1ncc2c(n1)-c1c([nH]c3ccc(C#CC4CC4)cc13)CCCC2` is reported as 73% (binding; competition with immobilised ligand; 1 µM).
With `O=C(NCC1CCOCC1)c1n[nH]cc1NC(=O)c1c(F)cccc1F` the remaining binding was 100% (binding; competition with immobilised ligand; 1 µM).
For `CCN1CCN(Cc2ccc(C(=O)Nc3ccc(C)c(Oc4ccc5c(c4)CC(=O)N5)c3)cc2C(F)(F)F)CC1`, the remaining binding was 100% (binding; competition with immobilised ligand; 1 µM).
`F[C@@H]1CCN(c2nccc(-c3cnn4ncccc34)n2)C1` has a remaining binding of 100% (binding; 1 µM).
With `O=C(c1ccc(Nc2ncc(Cl)c(-c3ccc(Cl)s3)n2)cc1)N1CCC(N2CCCC2)CC1` the remaining binding was 87% (binding; competition with immobilised ligand; 1 µM).
The remaining binding of `N[C@@H]1CCN(c2nccc(-c3cnn4ncccc34)n2)C1` is reported as 100% (binding; 1 µM).
With `CC(=O)C1=C(C)N(c2cccc(C(F)(F)F)c2)C(=O)N[C@@H]1c1ccc(C#N)nc1` the remaining binding was 100% (cell-free assay; competition with immobilised ligand; 1 µM).
The remaining binding of `O=C(NCCCN1CCOCC1)c1ccc(Nc2ncc(Cl)c(-c3ccc(Cl)s3)n2)cc1` is reported as 100% (binding; competition with immobilised ligand; 1 µM).
The remaining binding of `CNC(=O)c1ccc(Nc2ncc(C(F)(F)F)c(NCc3nccnc3N(C)S(C)(=O)=O)n2)cc1` is reported as 93% (cell-free assay; competition with immobilised ligand; 0.1 µM).
With `C[C@@H]1CCN(c2nccc(-c3cnn4ncccc34)n2)C1` the remaining binding was 84% (binding; 1 µM).
`O=C(NC[C@@H]1[C@H]2CN(C(=O)OCc3cc(C(F)(F)F)cc(C(F)(F)F)c3)C[C@@H]12)c1ccc2[nH]nnc2c1` gave a remaining binding of 98% (cell-free assay; competition with immobilised ligand; 1 µM).
The remaining binding of `c1cncc(-c2cccc(Nc3nccc(NC4CCCCC4)n3)c2)c1` is reported as 42% (binding; competition with immobilised ligand; 10 µM).
`C[C@H](c1ccc(F)cc1)N(Cc1cccc(C(=O)O)c1)C(=O)c1cnc2ccccc2c1` has a remaining binding of 100% (cell-free assay; competition with immobilised ligand; 1 µM).
The remaining binding of `CC1CCCN1c1nccc(-c2cnn3ncccc23)n1` (stereo not shown) is reported as 100% (binding; 1 µM).
For `O=C(c1ccc(Nc2nccc(-c3cc4ccccc4s3)n2)cc1)N1CCC(N2CCCC2)CC1`, the remaining binding was 75% (binding; competition with immobilised ligand; 1 µM).
`COc1cnc(Nc2cccc(S(N)(=O)=O)c2)nc1N1CCN(c2ccccc2)CC1` gave a remaining binding of 95% (binding; competition with immobilised ligand; 1 µM).
With `c1cnn2ncc(-c3ccnc(N4CCC45COC5)n3)c2c1` the remaining binding was 71% (binding; 1 µM).
`Cc1cc(C)c(-n2ccn3nc(-c4cccnc4)cc23)cc1NC(=O)c1cc(C#N)cc(S(F)(F)(F)(F)F)c1` gave a remaining binding of 92% (cell-free assay; competition with immobilised ligand; 0.1 µM).
`CN(CCCC(F)(F)F)c1nccc(-c2cnn3ncccc23)n1` has a remaining binding of 98% (binding; 1 µM).
For `O=C(O)c1cc(-c2ccc(C3CCNCC3)cc2)c2ccc(-c3ccc(C(F)(F)F)cc3)cc2c1`, the remaining binding was 100% (cell-free assay; competition with immobilised ligand; 1 µM).
With `CN(C)c1nccc(-c2cnc3ncccn23)n1` the remaining binding was 82% (binding; 1 µM).
`Cc1cc(NC(=O)c2cccc(S(F)(F)(F)(F)F)c2)cc(-n2ccn3nc(-c4cccnc4)cc23)c1` has a remaining binding of 95.6% (cell-free assay; competition with immobilised ligand; 1 µM).
`CC(C)(C)c1ccc(-c2nc(CBr)nn2-c2cccc(O)c2)cc1` has a remaining binding of 90% (cell-free assay; competition with immobilised ligand; 10 µM).
